Source: ChEMBL document CHEMBL4177752, “Discovery of Novel Schizocommunin Derivatives as Telomeric G-Quadruplex Ligands That Trigger Telomere Dysfunction and the Deoxyribonucleic Acid (DNA) Damage Response” (J Med Chem, 2018)
The source made the active and inactive calls. The rule behind the calls is not given here.

What was measured:
SiHa [1] = assay: Antiproliferative activity against human SiHa cells after 48 hrs by MTT assay; assay type: functional, cell-based
In short: (§1)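 Cells seeded at 5.0×10^3 per well and exposed to a range of compound concentrations for 48 h. MTT (2.5 mg/mL solution) was then added for 4 h, formazan was dissolved in DMSO, and OD was read at 570 nm. HL-60 was grown in RPMI-1640 with 10% FBS, the other lines in DMEM with 10% FBS, at 37 °C and 5% CO2. Triplicates; IC50 taken from mean OD versus concentration curves.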

SiHa [2] = assay: Cell cycle arrest in human SiHa cells assessed as accumulation at G2/M phase at 1 uM after 12 hrs by propidium iodide staining-based flow cytometric method; assay type: functional
In short: (§2)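 SiHa or U2OS cells (2.0×10^5 per well) were treated with compound or DMSO for 12 h, fixed in ice-cold 70% ethanol overnight, and stained with 50 µg/mL PI plus RNase A for 30 min at room temperature in the dark. 10,000 events were collected by flow cytometry to give the phase distribution.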

U2OS [3] = assay: Cell cycle arrest in human U2OS cells assessed as accumulation at G2/M phase at 1 uM after 12 hrs by propidium iodide staining-based flow cytometric method; assay type: functional; in short: as §2
Quadruplex DNA [4] = assay: Stabilization of telomeric G-quadruplex DNA in human SiHa cells assessed as increase in phosphorylated ATR expression after 48 hrs by Western blot method; assay type: cell-based
In short: (§3)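 SiHa cells were treated with compound for 48 h and lysed in RIPA buffer. 20 µg protein was run on 10% SDS-PAGE and transferred to PVDF. Blots were blocked in 3% BSA, probed with primary antibodies (1:1,000, 4 °C 16 h) for p-ATR, p-CHK1 and p-P53, then secondaries (1:2,000, 2 h at room temperature).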

SiHa [5] = assay: Antitumor activity against human SiHa cells xenografted in BALB/C-nu/nu mouse assessed as tumor growth inhibition at 10 mg/kg, ip administered daily for 3 weeks measured post last dose relative to vehicle-treated control; assay type: functional; conditions: 504 h, read-out: TGI
In short: (§4)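 SiHa cells (1×10^7 per 100 µL, serum-free DMEM) were injected subcutaneously. Grown tumors were divided into pieces and implanted into BALB/C-nu/nu mice. Caliper volume (1/2 × L × W²) and body weight were recorded daily; tumors were weighed at the end.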

U2OS [6] = assay: Antiproliferative activity against human U2OS cells after 48 hrs by MTT assay; assay type: functional, cell-based; in short: as §1
SiHa [7] = assay: Antiproliferative activity against human SiHa cells assessed as decrease in colony formation at 0.125 to 0.5 uM after 12 days by crystal violet staining-based assay; assay type: functional, cell-based
Quadruplex DNA [8] = assay: Stabilization of telomeric G-quadruplex DNA in human SiHa cells assessed as induction of DNA damage response by measuring co-localization of gamma-H2AX and TRF2 foci per nucleus at 2 uM after 24 hrs by DAPI staining-based double immunofluorescence method; assay type: cell-based
In short: (§5)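 Cells were treated 24 h with 2 µM compound or 0.1% DMSO, then fixed (4% paraformaldehyde), permeabilized (0.5% Triton X-100) and blocked (5% goat serum). Staining used BG4 (80 ng/µL, 37 °C 3 h) with anti-FLAG, and/or γ-H2AX, TRF2 or POT1 antibodies at 4 °C overnight. Alexa 488/555 secondaries and DAPI followed. Foci or co-localized foci per nucleus were counted by confocal microscopy; mean ± SEM, two-tailed unpaired t test.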

Quadruplex DNA [9] = assay: Stabilization of telomeric G-quadruplex DNA in human SiHa cells assessed as induction of telomere uncapping by measuring formation of micronuclei at 1 uM after 48 hrs by DAPI staining-based laser scanning microscopic method; assay type: cell-based
HL-60 = assay: Antiproliferative activity against human HL60 cells after 48 hrs by MTT assay; assay type: functional, cell-based; conditions: HL-60, 48 h; in short: as §1
Quadruplex DNA [10] = assay: Stabilization of telomeric G-quadruplex DNA in human SiHa cells assessed as increase in phosphorylated p53 expression after 48 hrs by Western blot method; assay type: cell-based; in short: as §3
HeLa = assay: Antiproliferative activity against human HeLa cells after 48 hrs by MTT assay; assay type: functional, cell-based; in short: as §1
Quadruplex DNA [11] = assay: Stabilization of telomeric G-quadruplex DNA in human SiHa cells assessed as induction of DNA damage response by measuring gamma-H2AX foci formation per nucleus at 2 uM after 24 hrs by DAPI staining-based immunofluorescence method relative to control; assay type: cell-based; in short: as §5
Quadruplex DNA [12] = assay: Stabilization of telomeric G-quadruplex DNA in human U2OS cells assessed as increase in BG4 foci per nucleus at 2 uM after 24 hrs by DAPI staining-based immunofluorescence method; assay type: cell-based; in short: as §5
SiHa [13] = assay: Antitumor activity against human SiHa cells xenografted in BALB/C-nu/nu mouse assessed as tumor growth inhibition at 20 mg/kg, ip administered daily for 3 weeks measured post last dose relative to vehicle-treated control; assay type: functional; conditions: 504 h, read-out: TGI; in short: as §4
[14] = Binding affinity to hairpin duplex DNA (unknown origin) at 40 uM by SPR method
In short: (§6)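 SPR: biotinylated HTG21 or hairpin DNA (200 nM) was folded in 50 mM Tris-HCl pH 7.4 with 100 mM KCl and captured to about 1,000 RU on an NLC chip against a blank reference cell. Ligand at 0.625–40 µM was injected at 25 µL/min (400 s association, 300 s dissociation) at 25 °C. The chip was regenerated with 1 M KCl and blank sensorgrams were subtracted.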

Quadruplex DNA [15] = assay: Stabilization of telomeric G-quadruplex DNA in human SiHa cells assessed as delocalization of POT1 from TRF2 foci at 2 uM after 24 hrs by DAPI staining-based double immunofluorescence method; assay type: cell-based; in short: as §5
U2OS [16] = assay: Induction of telomeric G-quadruplex DNA formation in human U2OS cells assessed as increase in co-localization of BG4/TRF2 foci per nucleus at 2 uM after 24 hrs by DAPI staining-based double immunofluorescence method; assay type: cell-based; in short: as §5
Quadruplex DNA [17] = assay: Binding affinity to HTG21 telomeric G-quadruplex DNA (unknown origin) by SPR method; assay type: nucleic-acid assay; in short: as §6

- IC50 (U2OS [6]): 3.2 µM
- IC50 (HL-60): 2.5 µM
- IC50 (HeLa): 3.8 µM
- Activity [14]: inactive
- Kd (Quadruplex DNA [17]): 8.1 µM
SMILES: CN(C)CCCNc1cc2nc(/C=C3\C(=O)Nc4cc(N5CCN(C)CC5)ccc43)[nH]c(=O)c2cc1F
- IC50 (SiHa [1]): 2.8 µM
- Activity (SiHa [2]): Active
- Activity (U2OS [3]): Active
- Activity (Quadruplex DNA [4]): Dose-dependent effect
- inhibition in vivo at 10 mg/kg (SiHa [5]): 29%
- Activity (SiHa [7]): Active
- Activity (Quadruplex DNA [8]): Active
- Activity (Quadruplex DNA [9]): Active
- Activity (Quadruplex DNA [10]): Dose-dependent effect
- fold change (FC) (Quadruplex DNA [11]): 3
- Activity (Quadruplex DNA [12]): Active
- inhibition in vivo at 20 mg/kg (SiHa [13]): 65.2%
- Activity (Quadruplex DNA [15]): Active
- Activity (U2OS [16]): Active
